1 molecule from ChEMBL document CHEMBL2034857, “Discovery of the macrocycle (9E)-15-(2-(pyrrolidin-1-yl)ethoxy)-7,12,25-trioxa-19,21,24-triaza-tetracyclo[18.3.1.1(2,5).1(14,18)]hexacosa-1(24),2,4,9,14(26),15,17,20,22-nonaene (SB1578), a potent inhibitor of janus kinase 2/fms-like tyrosine kinase-3 (JAK2/FLT3) for the treatment of rheumatoid …” (J Med Chem, 2012) can be followed below.

The IC50 is the concentration that inhibits the measured activity by half. As usually defined, the bioavailability is dose-corrected exposure relative to a reference, in per cent. One may read the inhibition as the change of the read-out against control, counted positive when it falls. As a reminder, the Cmax is the peak of the concentration-time curve. The Papp A→B is the apparent permeability from the apical to the basolateral side of a cell layer. In general, AUC(0-inf) refers to total exposure, with the tail of the curve extrapolated.

The target of series [1] is Cyclin-dependent kinase 9 (Homo sapiens, UniProt P50750). Nature of the series: Inhibition of CDK9.
Sequence of Cyclin-dependent kinase 9 (P50750 whole entry): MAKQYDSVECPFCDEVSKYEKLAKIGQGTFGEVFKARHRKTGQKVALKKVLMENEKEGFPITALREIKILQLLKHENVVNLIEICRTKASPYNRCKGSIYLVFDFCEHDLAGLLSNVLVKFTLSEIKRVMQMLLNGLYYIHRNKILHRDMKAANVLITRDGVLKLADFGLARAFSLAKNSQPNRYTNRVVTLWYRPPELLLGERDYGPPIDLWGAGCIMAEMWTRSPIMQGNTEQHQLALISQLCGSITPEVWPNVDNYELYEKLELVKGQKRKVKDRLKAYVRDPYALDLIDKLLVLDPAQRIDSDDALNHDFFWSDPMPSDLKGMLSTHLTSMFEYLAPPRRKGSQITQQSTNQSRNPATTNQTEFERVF
Series [2] can be described thus: Oral bioavailability in BALB/c nude mouse at 50 mg/kg. The note with it: in vivo. It is filed as ADME, organism-based. An outline of the steps:
(§1)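 Single oral gavage at 50 (mouse, rat), 5 (dog) or 20 (monkey) mg/kg; rodents and monkeys received suspensions in 0.5% methylcellulose/0.1% Tween 80, dogs gelatin capsules. Serial blood taken 0–24 h into K3EDTA, plasma stored at −70 °C. Parameters estimated by noncompartmental analysis, n = 3 per species (mouse values from mean concentration–time data, 3 mice per time point).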

Series [3] concerns the target Voltage-gated inwardly rectifying potassium channel KCNH2 (Homo sapiens, UniProt Q12809). Nature of the series: Displacement of dofetilide from human ERG.
Series [4] addresses Tyrosine-protein kinase JAK1 (Homo sapiens, UniProt P23458). Nature of the series: Inhibition of recombinant JAK1 using poly(Glu,Ala,Tyr) as substrate after 2 hrs by luminometric assay.
Series [5] is described as follows: Half life in human liver microsomes. It is filed as ADME, Microsome. In general terms: Liver microsomes are a subcellular fraction often used to study metabolism.
Series [6] is described as follows: Half life in mouse liver microsomes at 5 uM. It is filed as ADME, Microsome. The essentials:
(§2)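 Compound at 5 μM with human, mouse or dog microsomes at 0.87 mg/mL, or rat and monkey microsomes at 1 mg/mL, in 50 mM potassium phosphate pH 7.4 with NADPH regenerating system at 37 °C.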

In series [7] the target is hERG (Homo sapiens, UniProt Q12809). Briefly: Displacement of dofetilide from human ERG at 10 uM. The note with it: probe dofetilide.
Sequence of hERG (Q12809 whole entry): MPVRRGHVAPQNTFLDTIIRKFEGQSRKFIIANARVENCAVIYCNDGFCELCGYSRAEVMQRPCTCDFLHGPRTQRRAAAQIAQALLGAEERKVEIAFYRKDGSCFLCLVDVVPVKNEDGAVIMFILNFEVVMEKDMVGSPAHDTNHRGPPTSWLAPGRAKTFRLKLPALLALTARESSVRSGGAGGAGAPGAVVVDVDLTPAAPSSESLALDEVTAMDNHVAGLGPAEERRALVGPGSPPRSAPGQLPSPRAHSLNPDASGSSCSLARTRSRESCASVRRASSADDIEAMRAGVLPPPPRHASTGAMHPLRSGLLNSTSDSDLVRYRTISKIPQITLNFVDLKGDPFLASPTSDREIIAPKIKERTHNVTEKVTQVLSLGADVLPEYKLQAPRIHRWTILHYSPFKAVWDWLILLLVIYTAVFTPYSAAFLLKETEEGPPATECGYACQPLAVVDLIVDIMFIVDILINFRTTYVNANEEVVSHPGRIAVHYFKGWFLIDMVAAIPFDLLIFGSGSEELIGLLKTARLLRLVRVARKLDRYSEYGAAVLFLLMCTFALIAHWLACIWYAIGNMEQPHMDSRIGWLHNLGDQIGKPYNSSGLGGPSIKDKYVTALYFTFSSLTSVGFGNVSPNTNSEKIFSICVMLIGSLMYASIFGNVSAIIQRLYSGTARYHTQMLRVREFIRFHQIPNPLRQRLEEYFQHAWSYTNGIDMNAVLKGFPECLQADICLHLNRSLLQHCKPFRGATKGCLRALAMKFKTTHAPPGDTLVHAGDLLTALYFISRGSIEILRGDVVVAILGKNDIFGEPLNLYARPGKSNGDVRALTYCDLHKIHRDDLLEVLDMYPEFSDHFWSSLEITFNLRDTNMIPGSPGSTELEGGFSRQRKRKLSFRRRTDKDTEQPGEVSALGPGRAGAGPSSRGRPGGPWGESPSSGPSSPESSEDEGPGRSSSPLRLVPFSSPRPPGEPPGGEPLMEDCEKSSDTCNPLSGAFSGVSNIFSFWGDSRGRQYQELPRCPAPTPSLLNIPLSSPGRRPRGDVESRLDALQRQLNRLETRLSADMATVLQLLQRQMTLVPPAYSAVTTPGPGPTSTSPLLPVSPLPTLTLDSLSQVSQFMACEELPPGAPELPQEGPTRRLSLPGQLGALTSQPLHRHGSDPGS
Series [8] in a line: Oral bioavailability in beagle dog at 5 mg/kg. It is filed as ADME, organism-based, Canis lupus familiaris. The note with it: in vivo. An outline of the steps:
as §1

Series [9] is described as follows: Cmax in rhesus monkey at 20 mg/kg, po. Details: dose 20 mg/kg, route oral. Type of series: ADME, organism-based, Macaca mulatta. The note with it: in vivo. An outline of the steps: as §1
In series [10] the target is Cytochrome P450 2C19 (Homo sapiens, UniProt P33261). Nature of the series: Inhibition of CYP2C19 in human liver microsomes using omeprazole as substrate by LC-MS/MS analysis. It is filed as ADME, Microsome.
Sequence of Cytochrome P450 2C19 (P33261 whole entry): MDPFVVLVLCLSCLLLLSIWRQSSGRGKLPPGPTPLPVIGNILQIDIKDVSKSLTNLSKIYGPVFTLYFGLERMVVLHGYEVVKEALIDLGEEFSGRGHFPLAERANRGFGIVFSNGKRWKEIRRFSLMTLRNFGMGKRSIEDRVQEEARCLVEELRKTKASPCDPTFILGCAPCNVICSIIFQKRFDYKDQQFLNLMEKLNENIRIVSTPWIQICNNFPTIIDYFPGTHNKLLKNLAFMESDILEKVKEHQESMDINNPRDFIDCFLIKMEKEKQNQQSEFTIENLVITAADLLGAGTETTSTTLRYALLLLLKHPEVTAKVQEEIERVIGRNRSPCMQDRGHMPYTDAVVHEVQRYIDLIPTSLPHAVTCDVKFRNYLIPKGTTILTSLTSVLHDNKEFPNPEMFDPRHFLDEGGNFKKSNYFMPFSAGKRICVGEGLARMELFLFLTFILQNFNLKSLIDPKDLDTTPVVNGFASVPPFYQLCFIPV
The nature of series [11]: Apparent permeability from apical to basal side of human Caco2 cells at 10 uM after 120 mins by LC-MS/MS analysis. Type of series: ADME, cell-based. The note with it: Caco-2. The essentials:
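Caco-2 monolayers (passage 40–60) seeded at 1 × 10⁵ cells/cm² and used on day 20; 10 μM compound (1% DMSO final) in HBSS pH 7.4 with 25 mM HEPES and 4.45 mM glucose, 120 min at 37 °C, 5% CO2. Both directions run in duplicate, quantified by LC-MS/MS; lucifer yellow checks monolayer integrity.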
On the technique in general: Passage across Caco-2 layers is used to estimate intestinal permeability.

Series [12] can be described thus: Plasma protein binding in human at 1000 ng/mL by equilibrium dialysis. It is filed as ADME, cell-free. The note with it: read-out: PPB. An outline of the steps: (§3)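 Equilibrium dialysis of plasma (mouse, rat, dog, monkey, human) spiked to 1000 ng/mL final against PBS, 4 h at 37 °C; buffer side extracted with MTBE in triplicate and analyzed by LC-MS/MS.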
(In general: In equilibrium dialysis free small molecules cross a membrane that holds back macromolecules.)

A short description of series [13]: Terminal half life in BALB/c nude mouse at 50 mg/kg, po. Type of series: ADME, organism-based. Also noted: dose 50 mg/kg, route oral. The settings on record: in vivo, read-out: beta t1/2 (converted). An outline of the steps: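 Single oral dose by gavage as suspension in 0.5% methylcellulose/0.1% Tween 80 (mouse, rat, monkey) or in gelatin capsules (dog). Serial blood samples taken from 0 to 24 h into K3EDTA tubes; plasma stored at −70 °C until analysis. Parameters derived by noncompartmental methods. Rat, dog and monkey n = 3; mouse values estimated from mean concentration-time data, n = 3 mice per time point.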

The nature of series [14]: Half life in rat liver microsomes at 5 uM. It is filed as ADME, Microsome. The essentials: as §2
A short description of series [15]: Kinetic solubility in PBS buffer at pH 7. It is filed as physicochemical. The note with it: read-out: Kinetic_solubility.
Series [16] can be described thus: Thermodynamic solubility of the compound at pH 7. It is filed as physicochemical. The settings on record: buffer, read-out: Therm_solubility. The essentials:
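The citrate salt (~5 mg) was made up at 5 mg/mL in pH-buffered solution, in triplicate. It was shaken 24 h at 600 rpm at room temperature, filtered (0.4 μm) and the final pH recorded. The filtrate was diluted in acetonitrile/water (1:1), centrifuged and quantified by HPLC-UV. Two determinations were made on two different batches.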

Series [17] can be described thus: Half life in human liver microsomes at 5 uM. It is filed as ADME, Microsome. An outline of the steps:
as §2

Series [18] is described as follows: Plasma protein binding in rat at 1000 ng/mL by equilibrium dialysis. Type of series: ADME, cell-free. The settings on record: read-out: PPB (converted). The essentials: as §3
Series [19] in a line: AUC (0 to infinity) in rhesus monkey at 20 mg/kg, po. The settings on record: plasma. Details: time infinity, dose 20 mg/kg, route oral. Type of series: ADME, organism-based, Macaca mulatta. The essentials: as §1
The nature of series [20]: Cmax in BALB/c nude mouse at 50 mg/kg, po. Type of series: ADME, organism-based. The note with it: in vivo. Also noted: dose 50 mg/kg, route oral. The essentials: as §1
Series [21] in a line: AUC (0 to infinity) in Wistar rat at 50 mg/kg, po. Also noted: dose 50 mg/kg, route oral, time infinity. Type of series: ADME, organism-based. The note with it: plasma. The essentials:
as §1

Molecules are shown by their SMILES. Where only a bound is given, the exact number is not on record here.

Sequence of Tyrosine-protein kinase JAK1 (P23458 whole entry): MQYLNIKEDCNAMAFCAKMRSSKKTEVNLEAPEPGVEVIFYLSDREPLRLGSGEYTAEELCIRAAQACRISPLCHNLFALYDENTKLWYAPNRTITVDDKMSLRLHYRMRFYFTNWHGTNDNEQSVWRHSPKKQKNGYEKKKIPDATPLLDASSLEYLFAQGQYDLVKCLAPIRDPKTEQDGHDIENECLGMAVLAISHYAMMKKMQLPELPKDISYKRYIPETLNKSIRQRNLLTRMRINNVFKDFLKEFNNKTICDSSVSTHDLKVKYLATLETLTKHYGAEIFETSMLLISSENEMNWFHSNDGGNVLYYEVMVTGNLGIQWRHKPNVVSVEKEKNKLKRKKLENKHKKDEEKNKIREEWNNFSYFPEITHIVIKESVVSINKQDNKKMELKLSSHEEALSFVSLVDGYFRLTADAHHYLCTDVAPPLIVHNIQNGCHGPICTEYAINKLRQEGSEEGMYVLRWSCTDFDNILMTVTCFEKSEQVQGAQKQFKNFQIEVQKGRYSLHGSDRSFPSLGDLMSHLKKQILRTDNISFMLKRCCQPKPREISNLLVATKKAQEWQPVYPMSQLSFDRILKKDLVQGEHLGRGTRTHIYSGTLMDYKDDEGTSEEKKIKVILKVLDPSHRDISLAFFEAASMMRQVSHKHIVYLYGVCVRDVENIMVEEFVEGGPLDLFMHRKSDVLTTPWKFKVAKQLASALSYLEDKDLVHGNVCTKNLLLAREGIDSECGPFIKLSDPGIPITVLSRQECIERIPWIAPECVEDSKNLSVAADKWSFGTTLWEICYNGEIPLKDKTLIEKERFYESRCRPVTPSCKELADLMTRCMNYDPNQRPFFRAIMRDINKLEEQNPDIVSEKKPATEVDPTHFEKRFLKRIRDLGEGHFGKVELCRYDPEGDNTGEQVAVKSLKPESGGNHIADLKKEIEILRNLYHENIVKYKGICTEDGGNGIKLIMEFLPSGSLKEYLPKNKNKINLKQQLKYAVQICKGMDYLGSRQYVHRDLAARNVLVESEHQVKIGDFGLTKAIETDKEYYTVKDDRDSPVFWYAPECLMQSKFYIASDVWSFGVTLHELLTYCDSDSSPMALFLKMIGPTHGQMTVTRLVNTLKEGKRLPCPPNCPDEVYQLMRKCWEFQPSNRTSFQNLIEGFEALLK
Sequence of Voltage-gated inwardly rectifying potassium channel KCNH2 (Q12809 whole entry): as the sequence (Q12809 whole entry) above

Take `C1=C2COC/C=C/COCc3cc(ccc3OCCN3CCCC3)Nc3nccc(n3)C(=C1)O2` (mixture of isomers) [CT-1578]: the IC50 was 36 nM in series [1], above 10000 nM in series [3], 2700 nM in series [4] and 1400 nM in [10]. For the same molecule, the bioavailability in series [2] was found to be 34%; in series [8], 6%. Moreover, the half-life in series [5] was above 1 h; in [13], 0.8 h. The half-life at 5 µM in [6], in [14] and in series [17] was above 1 h throughout. The same molecule yielded an inhibition at 10 µM in series [7] of 14%. For the same molecule, the results for the Cmax in series [9] and in [20] were 1980 ng/mL and 1230 ng/mL, respectively. For the same molecule, the apparent permeability from apical to basolateral (Papp A→B) at 2 h, 10 µM in series [11] was 24.8 ×10⁻⁶ cm/s. Moreover, the fraction unbound at 1000 ng/mL in series [12] is 0.01; in series [18] it was 0.127. Moreover, in series [15], the solubility kinetic was above 250 µg/mL. Further, in [16], the solubility thermodynamic worked out at 880 µg/mL. The AUC(0-inf) was 7590 ng·h/mL in series [19] and 1500 ng·h/mL in [21].
